Experimental data from different studies.
Each line is one published result; the experiments were not run side by side.
KIT A829P: Mast/stem cell growth factor receptor Kit (KIT, Homo sapiens, UniProt P10721, A829P)
KIT D816H: Mast/stem cell growth factor receptor Kit (KIT, Homo sapiens, UniProt P10721, D816H)
KIT V559D: Mast/stem cell growth factor receptor Kit (KIT, Homo sapiens, UniProt P10721, V559D)
KIT: Mast/stem cell growth factor receptor Kit (KIT, Homo sapiens, UniProt P10721)
KIT T670I/V559D: Mast/stem cell growth factor receptor Kit (KIT, Homo sapiens, UniProt P10721, T670I/V559D)
KIT autoinhibited: Mast/stem cell growth factor receptor Kit, autoinhibited (KIT, Homo sapiens, UniProt P10721)
KIT L576P: Mast/stem cell growth factor receptor Kit (KIT, Homo sapiens, UniProt P10721, L576P)
KIT D816V: Mast/stem cell growth factor receptor Kit (KIT, Homo sapiens, UniProt P10721, D816V)

SMILES | target | read-out | method | concentration | remaining binding
C[C@H]1CCN(c2nccc(-c3cnn4ncccc34)n2)C1 | KIT A829P | binding |  | 1 µM | 83%
COc1ncc2cc3ccccc3nc2c1C#N | KIT D816H | cell-free assay | competition with immobilised ligand | 5 µM | 100%
CC(C)(O)c1cncc(-c2nc3ccc(F)cc3n2C2CC2)c1 | KIT D816H | cell-free assay | competition with immobilised ligand | 1 µM | 100%
CN1CCN(c2ccc(Nc3nccc(-c4ccccc4)n3)cc2C(F)(F)F)CC1 | KIT V559D | binding |  | 10 µM | 0.05%
CCc1ccccc1C(=O)Nc1n[nH]c2c(C)c(F)c(C3C(C#N)=C(C)N(C)C(C)=C3C#N)cc12 | KIT | cell-free assay | competition with immobilised ligand | 1 µM | 84%
CCN1CCN(Cc2ccc(C(=O)Nc3ccc(C)c(Oc4ccc5c(c4)CC(=O)N5)c3)cc2C(F)(F)F)CC1 | KIT | binding | competition with immobilised ligand | 1 µM | 0.85%
O=C(NCCCN1CCOCC1)c1ccc(Nc2ncc(Cl)c(-c3ccc(Cl)s3)n2)cc1 | KIT | binding | competition with immobilised ligand | 1 µM | 0.05%
NS(=O)(=O)c1cc(NC(=O)C2(c3ccccc3Cl)CC2)ccc1Oc1cccc(Cl)c1 | KIT A829P | cell-free assay | competition with immobilised ligand | 1 µM | 69%
Nc1ncc2c(n1)-c1c([nH]c3ccc(C#CC4CC4)cc13)CCCC2 | KIT T670I/V559D | binding | competition with immobilised ligand | 1 µM | 94%
Cc1cc(NC(=O)c2cccc(S(F)(F)(F)(F)F)c2)cc(-n2ccn3nc(-c4cccnc4)cc23)c1 | KIT A829P | cell-free assay | competition with immobilised ligand | 1 µM | 100%
Cc1cnc(Nc2ccc(C(=O)N3CCC(N4CCCC4)CC3)cc2)nc1-c1cc2ccccc2s1 | KIT autoinhibited | binding | competition with immobilised ligand | 1 µM | 22%
CN(C)c1nccc(-c2cnc3ncccn23)n1 | KIT V559D | binding |  | 1 µM | 81%
Cc1cc(-n2nc(Cc3cc(F)cc(C(F)(F)F)c3)nc2C)ccc1C(N)=O | KIT A829P | cell-free assay | competition with immobilised ligand | 1 µM | 100%
N[C@H]1CCN(c2nccc(-c3cnn4ncccc34)n2)C1 | KIT V559D | binding |  | 1 µM | 87%
Cc1c(NC(=O)c2cc(C(N)=O)nc3cc(F)ccc23)c(C(F)(F)F)nn1Cc1ccc(C(C)(C)C)cc1 | KIT D816H | cell-free assay | competition with immobilised ligand | 1 µM | 100%
N#Cc1ccccc1CSc1nnc2c(n1)[nH]c1ccccc12 | KIT T670I/V559D | binding | competition with immobilised ligand | 10 µM | 100%
O=C(NCC1CCOCC1)c1n[nH]cc1NC(=O)c1c(F)cccc1F | KIT D816H | binding | competition with immobilised ligand | 1 µM | 69%
F[C@@H]1CCN(c2nccc(-c3cnn4ncccc34)n2)C1 | KIT L576P | binding |  | 1 µM | 92%

SMILES | target | read-out | method | concentration | remaining binding
O=C(c1ccc(Nc2ncc(Cl)c(-c3cc4ccccc4s3)n2)cc1)N1CCC(N2CCCC2)CC1 | KIT A829P | binding | competition with immobilised ligand | 1 µM | 19%
C=CC(=O)N1CCC(C(=O)NCC(=O)N2CCN(c3nc(-c4cnc(N)nc4C(F)F)nc(N4CCOCC4)n3)CC2)CC1 | KIT | binding | competition with immobilised ligand | 1 µM | 93%
CC(C)(C)c1ccc(-c2nc(CBr)nn2-c2cccc(O)c2)cc1 | KIT T670I/V559D | cell-free assay | competition with immobilised ligand | 10 µM | 95%
CN(C)c1nccc(-c2cnn3ncccc23)n1 | KIT L576P | binding |  | 1 µM | 100%
O=C(NCCCN1CCOCC1)c1ccc(Nc2nccc(-c3cc4ccccc4s3)n2)cc1 | KIT | binding | competition with immobilised ligand | 1 µM | 63%
CN1CCN(c2ccc(Nc3nccc(-c4cccc([N+](=O)[O-])c4)n3)cc2C(F)(F)F)CC1 | KIT D816H | binding |  | 10 µM | 2.8%
COc1ccnn2ncc(-c3ccnc(N(C)C)n3)c12 | KIT V559D | binding |  | 1 µM | 100%
COc1cnc(Nc2cccc(S(N)(=O)=O)c2)nc1N1CCN(c2ccccc2)CC1 | KIT D816H | binding | competition with immobilised ligand | 1 µM | 66%
Cc1cnn2ncc(-c3ccnc(N(C)C)n3)c2c1 | KIT D816H | binding |  | 1 µM | 83%
CO[C@H]1CC[C@H](CNc2ccc(S(=O)(=O)NC(=O)c3ccc(N4CCN(CC5=C(c6ccc(Cl)cc6)CC(C)(C)CC5)CC4)cc3Oc3cnc4[nH]ccc4c3)cc2[N+](=O)[O-])CC1 | KIT V559D | cell-free assay | competition with immobilised ligand | 1 µM | 99%
c1cncc(-c2cccc(Nc3nccc(NC4CCCCC4)n3)c2)c1 | KIT | binding | competition with immobilised ligand | 10 µM | 3.8%
CNC(=O)[C@@H]1CC[C@@H](n2c(-c3ccc4cnccc4c3)nc3ccc(C(=O)NCc4cccc(C(N)=O)c4)cc32)C1 | KIT L576P | binding | competition with immobilised ligand | 1 µM | 99%
O=C(c1ccc(Nc2nccc(-c3cc4ccccc4s3)n2)cc1)N1CCC(N2CCCC2)CC1 | KIT D816V | binding | competition with immobilised ligand | 1 µM | 15%
COc1cnc(Nc2cccc(S(N)(=O)=O)c2)nc1N1CCN(c2ccccc2)C(=O)C1 | KIT | binding | competition with immobilised ligand | 1 µM | 98%
O=C(c1ccc(Nc2ncc(Cl)c(-c3ccc(Cl)s3)n2)cc1)N1CCC(N2CCCC2)CC1 | KIT A829P | binding | competition with immobilised ligand | 1 µM | 4.3%
C[C@@H](c1ccc(-n2cnc3c(N)ncnc32)cc1)N1CCc2nn(C)c(Cc3ccccc3)c2C1=O | KIT D816V | binding | competition with immobilised ligand | 0.1 µM | 99%
O=C(O)[C@H]1[C@H](Cn2nnc3ccccc3c2=O)CC[C@@H]1C(=O)c1ccc(OCCC2CCOCC2)cc1 | KIT D816H | cell-free assay | competition with immobilised ligand | 1 µM | 80%
O=C(Nc1c[nH]nc1C(=O)NC1CCNCC1)c1cc(F)cc(F)c1 | KIT autoinhibited | binding | competition with immobilised ligand | 1 µM | 82%
